≈ marks a conversion by molar mass, not a printed value. Some results are limits rather than exact numbers.

In general, logP refers to the decadic logarithm of the partition coefficient of the neutral form, usually between octanol and water. Low readings indicate lower lipophilicity, high ones higher lipophilicity.

In data set [1] the test system is Rattus norvegicus. The data set can be described thus: Ratio of the dose (D500, peroral administration) elevating the rat heart rate to 500 bpm and GDP ED50. Type of data set: functional.
Data set [2] deals with Beta-3 adrenergic receptor (Rattus norvegicus) (UniProt P26255). As to the kind of experiment: Stimulation of GDP binding against beta-3 adrenergic receptor in brown adipose tissue (BAT) mitochondria of rats after peroral administration (Dose necessary to produce 50% of the isoprenaline effect).
Beta-3 adrenergic receptor (Rattus norvegicus), sequence (P26255 whole entry): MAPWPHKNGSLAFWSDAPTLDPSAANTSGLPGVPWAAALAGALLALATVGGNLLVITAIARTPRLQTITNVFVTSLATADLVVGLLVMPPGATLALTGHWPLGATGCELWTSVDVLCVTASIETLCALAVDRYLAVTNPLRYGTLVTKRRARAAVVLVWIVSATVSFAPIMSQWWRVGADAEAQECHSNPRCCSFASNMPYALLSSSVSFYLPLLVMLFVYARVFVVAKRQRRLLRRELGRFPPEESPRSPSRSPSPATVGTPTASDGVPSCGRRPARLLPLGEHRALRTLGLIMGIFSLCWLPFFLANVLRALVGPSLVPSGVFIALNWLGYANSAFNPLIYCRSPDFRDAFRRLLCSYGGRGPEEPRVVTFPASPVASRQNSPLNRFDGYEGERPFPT
A short description of data set [3]: Aqueous solubility at a pH 7. Type of data set: physicochemical. Particulars: read-out: S. The procedure, abridged: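 Aqueous solubility was measured on the hydrochloride salts in aqueous buffer of 0.15 M sodium chloride and 0.01 M sodium dihydrogen phosphate at pH 7. Values are given in mg mL⁻¹.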
Data set [4] in a line: Partition coefficient (logP). Type of data set: physicochemical. Particulars: octanol/water. The procedure, abridged:
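log P is the octanol–water partition coefficient.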

The target in data set [5] is Beta-3 adrenergic receptor (Rattus norvegicus) (UniProt P26255). As to the kind of experiment: Dose of the compound (peroral administration) to […] GDP binding against Beta-3 adrenergic receptor in brown adipose tissue(BAT mitochondria) of rats. [Dose necessary to produce 50% of the isoprenaline effect].

With `CCN(CC)C(=O)COc1ccc(OCCNCC(O)COc2ccccc2)cc1` (centres undefined), the Selectivity index in data set [1] stood at 33. The compound further gave a GDP ED50 in data set [2] of 1.16 mg/kg.
On to `O=C(COc1ccc(OCCNCC(O)COc2ccccc2)cc1)NCCO` (centres undefined), for which, in data set [1], the Selectivity index is above 100. For the same compound, in data set [2], the GDP ED50 stood at 0.67 mg/kg.
As for `O=C(COc1ccc(OCCNCC(O)COc2ccccc2)cc1)NCc1ccccc1` (centres undefined), the solubility in data set [3] is 40 µg/mL (≈ 88.8 µM). The Selectivity index in data set [1] was above 100. The compound further returned a logP in data set [4] of 3.2. Also, in data set [2], the GDP ED50 worked out at 0.25 mg/kg.
Taken in the same sequence, the figures for `COCCNC(=O)COc1ccc(OCCNCC(O)COc2ccccc2)cc1` (centres undefined) were 11000 µg/mL (≈ 26300 µM), above 100, 1.7 and 0.24 mg/kg.
Turning to `NC(=O)CNC(=O)COc1ccc(OCCNCC(O)COc2ccccc2)cc1` (centres undefined), the Selectivity index in data set [1] is given as above 50. In addition, the GDP ED50 in data set [2] was found to be 1.18 mg/kg.
Taken in the same sequence, the figures for `NC(=O)COc1ccc(OCCNCC(O)COc2ccccc2F)cc1` (centres undefined) were above 10 and 2.24 mg/kg.
Taken in the same sequence, the figures for `C=CCNC(=O)COc1ccc(OCC(C)NCC(O)COc2ccccc2)cc1` (centres undefined) were above 20 and 1.03 mg/kg.
Taken in the same sequence, the figures for `CCCCNC(=O)COc1ccc(OCCNCC(O)COc2ccccc2)cc1` (centres undefined) were above 100 and 1.5 mg/kg.
As to `CNC(=O)COc1ccc(OCCNCC(O)COc2ccccc2F)cc1` (centres undefined), the Selectivity index in data set [1] is above 50. The compound further returned a GDP ED50 in data set [2] of 1.1 mg/kg.
Take `CN(C)C(=O)COc1ccc(OCCNCC(O)COc2ccccc2)cc1` (centres undefined): the Selectivity index in data set [1] is on record as above 50. In addition, in data set [2], the GDP ED50 is 1.4 mg/kg.
On to `O=C(COc1ccc(OCCNCC(O)COc2ccccc2)cc1)NCc1cccs1` (centres undefined), for which the GDP ED50 in data set [2] worked out at 0.69 mg/kg.
For the compound `O=C(COc1ccc(OCCNC[C@H](O)COc2ccccc2)cc1)NCCO`, the Selectivity index in data set [1] is given as above 50. In data set [2], this compound yielded a GDP ED50 of 0.77 mg/kg.
For `O=C(COc1ccc(OCCNCC(O)COc2ccccc2)cc1)NCc1ccc(Cl)cc1` (centres undefined), in that order: above 50 and 0.92 mg/kg.
`O=C(COc1ccc(OCCNCC(O)COc2ccccc2F)cc1)N1CCCCC1` (centres undefined) showed a GDP ED50 in data set [2] of 7.9 mg/kg.
Same read-out and setting: in the case of `CN(Cc1ccccc1)C(=O)COc1ccc(OCCNCC(O)COc2ccccc2)cc1` (centres undefined) it was 8.6 mg/kg.
Regarding `O=C(COc1ccc(OCCNCC(O)COc2ccccc2)cc1)N1CCOCC1` (centres undefined), the Selectivity index in data set [1] is given as above 100. Moreover, the GDP ED50 in data set [2] is 0.54 mg/kg.
For `O=C(COc1ccc(OCCNCC(O)COc2ccccc2)cc1)NC1CC1` (centres undefined), in that order: above 50 and 0.79 mg/kg.
With `O=C(COc1ccc(OCCNCC(O)COc2ccccc2)cc1)NCCCO` (centres undefined), in data set [3], the solubility turned out to be 36000 µg/mL (≈ 86000 µM). Also, the Selectivity index in data set [1] is above 100. In data set [4], this compound gave a log partition coefficient (logP) of 0.5. Further, in data set [2], the GDP ED50 worked out at 0.47 mg/kg.
Regarding `CNC(=O)COc1cccc(OCCNCC(O)COc2ccccc2)c1` (centres undefined), the Selectivity index in data set [1] is 74. For the same compound, in data set [2], the GDP ED50 is 0.31 mg/kg.
On to `O=C(COc1ccc(OCCNCC(O)COc2ccccc2)cc1)N1CCCCC1` (centres undefined), for which the solubility in data set [3] stood at 2000 µg/mL (≈ 4670 µM). The Selectivity index in data set [1] is given as above 100. This compound registered a logP in data set [4] of 2.6. In addition, the GDP ED50 in data set [2] amounted to 0.4 mg/kg.
`O=C(COc1ccc(OCCNCC(O)COc2ccccc2)cc1)NO` (centres undefined): in data set [1], the Selectivity index is given as above 100. The compound also showed a GDP ED50 in data set [2] of 0.5 mg/kg.
Regarding `COCCCNC(=O)COc1ccc(OCCNCC(O)COc2ccccc2)cc1` (centres undefined), the Selectivity index in data set [1] is reported as above 100. This compound came in with a GDP ED50 in data set [2] of 0.83 mg/kg.
Consider `CC(C)CNC(=O)COc1ccc(OCCNCC(O)COc2ccccc2)cc1` (centres undefined), for which the GDP ED50 in data set [2] came out at 3.2 mg/kg.
For the compound `O=C(COc1ccc(OCCNCC(O)COc2ccccc2)cc1)N1CCc2ccccc2C1` (centres undefined), the Selectivity index in data set [1] was above 100. The compound further yielded a GDP ED50 in data set [2] of 0.44 mg/kg.
For `O=C(COc1ccc(OCCNCC(O)COc2ccccc2)cc1)NC1CCCC1` (centres undefined), the Selectivity index in data set [1] is on record as above 10. The same compound yielded a GDP ED50 in data set [2] of 3.1 mg/kg.
Taken in the same sequence, the figures for `CNC(=O)COc1ccc(OCCNCC(O)COc2ccccc2)cc1` (centres undefined) were above 50 and 1.2 mg/kg.
As for `NC(=O)COc1ccc(OCCNCC(O)COc2ccccc2)cc1` (centres undefined), the solubility in data set [3] was found to be 400 µg/mL (≈ 1110 µM). The Selectivity index in data set [1] is above 100. Moreover, in data set [4], the log partition coefficient (logP) worked out at 1.1. In data set [2], this compound returned a GDP ED50 of 0.3 mg/kg.
Taken in the same sequence, the figures for `CC(C)NC(=O)COc1ccc(OCCNCC(O)COc2ccccc2)cc1` (centres undefined) were 900 µg/mL (≈ 2240 µM), above 100, 2.4 and 0.4 mg/kg.
`COCCNC(=O)COc1ccc(OCCNC[C@H](O)COc2ccc(O)cc2)cc1`: the GDP ED50 in data set [2] came to 4.16 mg/kg.
With `CC(NC(=O)COc1ccc(OCCNCC(O)COc2ccccc2)cc1)c1ccccc1` (centres undefined), the Selectivity index in data set [1] was above 10. The compound also yielded a GDP ED50 in data set [2] of 0.96 mg/kg.
As to `CCC(C)NC(=O)COc1ccc(OCCNCC(O)COc2ccccc2)cc1` (centres undefined), in data set [2], the GDP ED50 was determined as 1.7 mg/kg.
Take `CCNC(=O)COc1ccc(OCCNCC(O)COc2ccccc2)cc1` (centres undefined): the Selectivity index in data set [1] is given as above 100. The compound also had a GDP ED50 in data set [2] of 0.5 mg/kg.
`COCC(C)NC(=O)COc1ccc(OCCNCC(O)COc2ccccc2)cc1` (centres undefined) showed a GDP ED50 in data set [2] of 3.88 mg/kg.
The same measure, in the same setting: next, `O=C(COc1ccc(OCCNCC(O)COc2ccccc2)cc1)N1Cc2ccccc2C1` (centres undefined): 1.3 mg/kg; `O=C(COc1ccc(OCCNCC(O)COc2ccccc2)cc1)NCc1ccco1` (centres undefined): 1.53 mg/kg; `O=C(COc1ccc(OCCNCC(O)COc2ccccc2)cc1)NCc1ccc(Cl)cc1Cl` (centres undefined): 2.77 mg/kg.
Take `O=C(COc1ccc(OCCNCC(O)COc2ccccc2)cc1)NCCc1ccccc1` (centres undefined): in data set [1], the Selectivity index is on record as above 50. For the same compound, the GDP ED50 in data set [2] came out at 1.23 mg/kg.
For `CNC(=O)COc1ccc(OCCNC[C@H](O)COc2ccccc2)cc1`, in that order: above 100 and 0.57 mg/kg.
With `O=C(COc1ccc(OCCNCC(O)COc2ccccc2)cc1)Nc1ccccc1` (centres undefined), the GDP ED50 in data set [2] amounted to 1.38 mg/kg.
Turning to `COCCNC(=O)COc1ccc(OCCNC[C@H](O)COc2ccccc2)cc1`, in data set [1], the Selectivity index is given as above 100. In data set [2], this compound registered a GDP ED50 of 0.34 mg/kg.
`O=C(COc1ccc(OCCNCC(O)COc2ccccc2)cc1)NOCc1ccccc1` (centres undefined): the GDP ED50 in data set [2] turned out to be 0.48 mg/kg.
Consider `CNC(=O)COc1ccc(OCC(C)NCC(O)COc2ccccc2)cc1` (centres undefined), for which, in data set [1], the Selectivity index is above 10. In addition, the GDP ED50 in data set [2] worked out at 0.25 mg/kg.
The compound `COCCNC(=O)COc1ccc(OCCNC[C@@H](O)COc2ccccc2)cc1` showed a GDP ED50 in data set [2] of 69.9 mg/kg.
Same read-out and setting: in the case of `O=C(COc1ccc(OCCNCC(O)COc2ccccc2)cc1)N1CCCO1` (centres undefined) it was 0.49 mg/kg.
Consider `CCCNC(=O)COc1ccc(OCCNCC(O)COc2ccccc2)cc1` (centres undefined), for which the solubility in data set [3] is 600 µg/mL (≈ 1490 µM). In addition, the Selectivity index in data set [1] was above 100. The logP in data set [4] was 2.4. In data set [5], this compound returned a GDP ED50 of 0.2 mg/kg.
`NNC(=O)COc1ccc(OCCNCC(O)COc2ccccc2)cc1` (centres undefined) gave a GDP ED50 in data set [2] of 1.15 mg/kg.
Regarding `CC(CO)NC(=O)COc1ccc(OCCNCC(O)COc2ccccc2)cc1.O` (centres undefined), in data set [1], the Selectivity index is above 50. Besides, the GDP ED50 in data set [2] stood at 0.85 mg/kg.
For `O=C(COc1ccc(OCCNCC(O)COc2ccccc2)cc1)N1CCCC1` (centres undefined), in that order: above 50 and 1.8 mg/kg.
Taken in the same sequence, the figures for `O=C(COc1ccc(OCCNCC(O)COc2ccccc2)cc1)NCCOc1ccccc1` (centres undefined) were above 100 and 0.72 mg/kg.
For `C=CCNC(=O)COc1ccc(OCCNCC(O)COc2ccccc2)cc1` (centres undefined), in that order: above 100 and 0.64 mg/kg.

These data come from ChEMBL document CHEMBL1126292, “Selective beta 3-adrenergic agonists of brown adipose tissue and thermogenesis. 2. [4-[2-[(2-Hydroxy-3-phenoxypropyl)amino]ethoxy]phenoxy]acetamides” (J Med Chem, 1992).
